{"source": "ChEMBL document CHEMBL4689842", "about": "“EUbOPEN Chemogenomics Library wave 1” (2021)", "test_system": "HEK-293T", "assay": "Multiplex assay against HEK293T;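 as to Population Tubulin-Different-Phenotype (%): share of the cells with healthy nuclei that show this phenotype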", "type": "toxicity, cell-based", "conditions": "human", "in_short": "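At seeding, live cells were stained with Hoechst33342, BioTracker Green Microtubule Cytoskeleton Dye, MitoTracker Red and Annexin V Alexa Fluor 680. After compound addition they were imaged on a CQ1 microscope at 37°C and 5% CO2, and CellPathfinder machine-learning gating sorted them into Hoechst high-intensity objects or normal cells, with normal cells further split into healthy, pyknosed or fragmented nuclei and pyknosed cells into mitotic or apoptotic. Tubulin, mitochondrial-mass and membrane-permeability phenotypes are given as per cents of cells with healthy nuclei.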", "key": {"[1]": {"conditions": "12 h, 1 µM, compound concentration 1 uM, replicate 1"}, "[2]": {"conditions": "12 h, 1 µM, compound concentration 1 uM, replicate 2"}, "[3]": {"conditions": "12 h, 10 µM, compound concentration 10 uM, replicate 1"}, "[4]": {"conditions": "12 h, 10 µM, compound concentration 10 uM, replicate 2"}, "[5]": {"conditions": "24 h, 1 µM, compound concentration 1 uM, replicate 1"}, "[6]": {"conditions": "24 h, 1 µM, compound concentration 1 uM, replicate 2"}, "[7]": {"conditions": "24 h, 10 µM, compound concentration 10 uM, replicate 1"}, "[8]": {"conditions": "24 h, 10 µM, compound concentration 10 uM, replicate 2"}, "[9]": {"conditions": "48 h, 10 µM, compound concentration 10 uM, replicate 1"}, "[10]": {"conditions": "48 h, 10 µM, compound concentration 10 uM, replicate 2"}}, "note": "Where “and” joins values, the source holds several entries; their conditions need not be identical. Identical values can stand only once.", "data": [{"smiles": "COCC(=O)NC/C=C/c1ccc2ncnc(Nc3ccc(Oc4ccc(C)nc4)c(C)c3)c2c1", "note": "[CP-724714]", "values": [{"measurement": "Population Apoptotic (%)", "setting": "[1]", "value": "22% and 23%"}, {"measurement": "Population Fragmented Nuclei (%)", "setting": "[1]", "value": "14% and 11%"}, {"measurement": "Population Healthy Nuclei (%)", "setting": "[1]", "value": "39% and 69%"}, {"measurement": "Population Hoechst High Intensity Objects (%)", "setting": "[1]", "value": "16% and 10%"}, {"measurement": "Population Mitotic Cells (%)", "setting": "[1]", "value": "77% and 76%"}, {"measurement": "Population Normal (%)", "setting": "[1]", "value": "83% and 89%"}, {"measurement": "Population Pyknosed Nuclei (%)", "setting": "[1]", "value": "46% and 18%"}, {"measurement": "Total Cell Count", "setting": "[1]", "value": "617 and 674"}, {"measurement": "Population Apoptotic (%)", "setting": "[2]", "value": "16% and 8%"}, {"measurement": "Population Healthy Nuclei (%)", "setting": "[2]", "value": "70% and 89%"}, {"measurement": "Population Hoechst High Intensity Objects (%)", "setting": "[2]", "value": "3% and 2%"}, {"measurement": "Population Mitotic Cells (%)", "setting": "[2]", "value": "83% and 91%"}, {"measurement": "Population Normal (%)", "setting": "[2]", "value": "96% and 97%"}, {"measurement": "Total Cell Count", "setting": "[2]", "value": "843 and 1632"}, {"measurement": "Population Apoptotic (%)", "setting": "[3]", "value": 66, "unit": "%"}, {"measurement": "Population Fragmented Nuclei (%)", "setting": "[3]", "value": 19, "unit": "%"}, {"measurement": "Population Healthy Nuclei (%)", "setting": "[3]", "value": 18, "unit": "%"}, {"measurement": "Population Hoechst High Intensity Objects (%)", "setting": "[3]", "value": 19, "unit": "%"}, {"measurement": "Population Membrane Permeable-Phenotype (%)", "setting": "[3]", "value": 2, "unit": "%"}, {"measurement": "Population Mitochondria Different-Phenotype (%)", "setting": "[3]", "value": 100, "unit": "%"}, {"measurement": "Population Mitotic Cells (%)", "setting": "[3]", "value": 33, "unit": "%"}, {"measurement": "Population Normal (%)", "setting": "[3]", "value": 80, "unit": "%"}, {"measurement": "Population Pyknosed Nuclei (%)", "setting": "[3]", "value": 62, "unit": "%"}, {"measurement": "Population Tubulin-Different-Phenotype (%)", "setting": "[3]", "value": 100, "unit": "%"}, {"measurement": "Total Cell Count", "setting": "[3]", "value": 329}, {"measurement": "Population Apoptotic (%)", "setting": "[4]", "value": 48, "unit": "%"}, {"measurement": "Population Fragmented Nuclei (%)", "setting": "[4]", "value": 12, "unit": "%"}, {"measurement": "Population Healthy Nuclei (%)", "setting": "[4]", "value": 12, "unit": "%"}, {"measurement": "Population Hoechst High Intensity Objects (%)", "setting": "[4]", "value": 6, "unit": "%"}, {"measurement": "Population Membrane Permeable-Phenotype (%)", "setting": "[4]", "value": 11, "unit": "%"}, {"measurement": "Population Mitochondria Different-Phenotype (%)", "setting": "[4]", "value": 96, "unit": "%"}, {"measurement": "Population Mitotic Cells (%)", "setting": "[4]", "value": 51, "unit": "%"}, {"measurement": "Population Normal (%)", "setting": "[4]", "value": 93, "unit": "%"}, {"measurement": "Population Pyknosed Nuclei (%)", "setting": "[4]", "value": 75, "unit": "%"}, {"measurement": "Population Tubulin-Different-Phenotype (%)", "setting": "[4]", "value": 92, "unit": "%"}, {"measurement": "Total Cell Count", "setting": "[4]", "value": 230}, {"measurement": "Population Apoptotic (%)", "setting": "[5]", "value": "31% and 18%"}, {"measurement": "Population Fragmented Nuclei (%)", "setting": "[5]", "value": "13% and 9%"}, {"measurement": "Population Healthy Nuclei (%)", "setting": "[5]", "value": "54% and 81%"}, {"measurement": "Population Hoechst High Intensity Objects (%)", "setting": "[5]", "value": "12% and 6%"}, {"measurement": "Population Membrane Permeable-Phenotype (%)", "setting": "[5]", "value": 19, "unit": "%"}, {"measurement": "Population Mitotic Cells (%)", "setting": "[5]", "value": "68% and 81%"}, {"measurement": "Population Normal (%)", "setting": "[5]", "value": "87% and 93%"}, {"measurement": "Total Cell Count", "setting": "[5]", "value": "614 and 832"}, {"measurement": "Population Apoptotic (%)", "setting": "[6]", "value": "14% and 5%"}, {"measurement": "Population Healthy Nuclei (%)", "setting": "[6]", "value": "65% and 76%"}, {"measurement": "Population Hoechst High Intensity Objects (%)", "setting": "[6]", "value": "4% and 2%"}, {"measurement": "Population Membrane Permeable-Phenotype (%)", "setting": "[6]", "value": "10% and 9%"}, {"measurement": "Population Mitotic Cells (%)", "setting": "[6]", "value": "85% and 94%"}, {"measurement": "Population Normal (%)", "setting": "[6]", "value": "95% and 97%"}, {"measurement": "Total Cell Count", "setting": "[6]", "value": "1006 and 2815"}, {"measurement": "Population Apoptotic (%)", "setting": "[7]", "value": 71, "unit": "%"}, {"measurement": "Population Fragmented Nuclei (%)", "setting": "[7]", "value": 23, "unit": "%"}, {"measurement": "Population Healthy Nuclei (%)", "setting": "[7]", "value": 17, "unit": "%"}, {"measurement": "Population Hoechst High Intensity Objects (%)", "setting": "[7]", "value": 19, "unit": "%"}, {"measurement": "Population Membrane Permeable-Phenotype (%)", "setting": "[7]", "value": 0, "unit": "%"}, {"measurement": "Population Mitochondria Different-Phenotype (%)", "setting": "[7]", "value": 97, "unit": "%"}, {"measurement": "Population Mitotic Cells (%)", "setting": "[7]", "value": 28, "unit": "%"}, {"measurement": "Population Normal (%)", "setting": "[7]", "value": 80, "unit": "%"}, {"measurement": "Population Pyknosed Nuclei (%)", "setting": "[7]", "value": 58, "unit": "%"}, {"measurement": "Total Cell Count", "setting": "[7]", "value": 336}, {"measurement": "Population Apoptotic (%)", "setting": "[8]", "value": 70, "unit": "%"}, {"measurement": "Population Fragmented Nuclei (%)", "setting": "[8]", "value": 7, "unit": "%"}, {"measurement": "Population Healthy Nuclei (%)", "setting": "[8]", "value": 28, "unit": "%"}, {"measurement": "Population Hoechst High Intensity Objects (%)", "setting": "[8]", "value": 6, "unit": "%"}, {"measurement": "Population Membrane Permeable-Phenotype (%)", "setting": "[8]", "value": 6, "unit": "%"}, {"measurement": "Population Mitochondria Different-Phenotype (%)", "setting": "[8]", "value": 98, "unit": "%"}, {"measurement": "Population Mitotic Cells (%)", "setting": "[8]", "value": 29, "unit": "%"}, {"measurement": "Population Normal (%)", "setting": "[8]", "value": 93, "unit": "%"}, {"measurement": "Population Pyknosed Nuclei (%)", "setting": "[8]", "value": 63, "unit": "%"}, {"measurement": "Population Tubulin-Different-Phenotype (%)", "setting": "[8]", "value": 95, "unit": "%"}, {"measurement": "Total Cell Count", "setting": "[8]", "value": 245}, {"measurement": "Population Apoptotic (%)", "setting": "[9]", "value": 62, "unit": "%"}, {"measurement": "Population Fragmented Nuclei (%)", "setting": "[9]", "value": 26, "unit": "%"}, {"measurement": "Population Healthy Nuclei (%)", "setting": "[9]", "value": 10, "unit": "%"}, {"measurement": "Population Hoechst High Intensity Objects (%)", "setting": "[9]", "value": 22, "unit": "%"}, {"measurement": "Population Membrane Permeable-Phenotype (%)", "setting": "[9]", "value": 7, "unit": "%"}, {"measurement": "Population Mitochondria Different-Phenotype (%)", "setting": "[9]", "value": 82, "unit": "%"}, {"measurement": "Population Mitotic Cells (%)", "setting": "[9]", "value": 37, "unit": "%"}, {"measurement": "Population Normal (%)", "setting": "[9]", "value": 77, "unit": "%"}, {"measurement": "Population Pyknosed Nuclei (%)", "setting": "[9]", "value": 62, "unit": "%"}, {"measurement": "Population Tubulin-Different-Phenotype (%)", "setting": "[9]", "value": 92, "unit": "%"}, {"measurement": "Total Cell Count", "setting": "[9]", "value": 347}, {"measurement": "Population Apoptotic (%)", "setting": "[10]", "value": 66, "unit": "%"}, {"measurement": "Population Fragmented Nuclei (%)", "setting": "[10]", "value": 8, "unit": "%"}, {"measurement": "Population Healthy Nuclei (%)", "setting": "[10]", "value": 51, "unit": "%"}, {"measurement": "Population Hoechst High Intensity Objects (%)", "setting": "[10]", "value": 5, "unit": "%"}, {"measurement": "Population Mitochondria Different-Phenotype (%)", "setting": "[10]", "value": 90, "unit": "%"}, {"measurement": "Population Mitotic Cells (%)", "setting": "[10]", "value": 33, "unit": "%"}, {"measurement": "Population Normal (%)", "setting": "[10]", "value": 94, "unit": "%"}, {"measurement": "Population Pyknosed Nuclei (%)", "setting": "[10]", "value": 39, "unit": "%"}, {"measurement": "Population Tubulin-Different-Phenotype (%)", "setting": "[10]", "value": 96, "unit": "%"}, {"measurement": "Total Cell Count", "setting": "[10]", "value": 291}]}]}
